Data as given in ChEMBL document CHEMBL4699403, “Cyclic boronates as versatile scaffolds for KPC-2 beta-lactamase inhibition” (RSC Med Chem, 2020).
Each block holds one molecule with its values, some of them ahead of it.

Legend:
[1] = Inhibition of beta lactamase KPC-2 in Klebsiella pneumoniae using nitrocefin as substrate preincubated for 10 mins followed by substrate addition
Procedure, shortened: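 KPC-2 was preincubated with cyclic boronate for 10 min in 10 mM HEPES pH 7.5, 150 mM NaCl at 25 °C. 50 μM nitrocefin was then added and initial hydrolysis rates were read at 486 nm. IC50 was derived from the inhibitor concentration dependence of these rates. Inhibitor stocks were 100 mM in DMSO, diluted in buffer.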

[2] = system: Klebsiella pneumoniae; experiment: Potentiation of meropenem-induced antibacterial activity against Klebsiella pneumoniae Ecl8 transfected with pUBYT vector expressing KPC-2 assessed as meropenem MIC measured after 18 to 24 hrs by CLSI protocol based broth microdilution assay (reference value: 16 ug/ml); assay type: functional; conditions: time hrs 18-24
Procedure, shortened: (§1)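 Broth microdilution in cation-adjusted Mueller–Hinton broth per CLSI, triplicate; K. pneumoniae Ecl8 carrying pUBYT with blaKPC-2 under the ISKpn7 promoter. β-Lactam serially diluted with inhibitor fixed at 4 mg per liter (diluted from 100 mM DMSO stock). Incubated at 37 °C for 18 to 24 hours; growth read as absorbance at 600 nm.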

[3] = Inhibition of beta lactamase KPC-2 in Klebsiella pneumoniae assessed as apparent inhibition constant using nitrocefin as substrate measured without preincubation by Dixon plot analysis; conditions: read-out: Ki(app)
Procedure, shortened: (§2)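 Direct competition assays at 25 °C in 10 mM HEPES pH 7.5, 150 mM NaCl. A range of cyclic boronate concentrations was mixed with 50 μM nitrocefin, and the reaction was started by adding 1 nM KPC-2. Nitrocefin hydrolysis was followed at 486 nm (Δε 20 500 M-1 cm-1). Kiapp and k2/K were both taken from these competition data. Inhibitor stocks were 100 mM in DMSO, diluted in buffer.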

[4] = system: Klebsiella pneumoniae; experiment: Potentiation of cefepime-induced antibacterial activity against Klebsiella pneumoniae Ecl8 transfected with pUBYT vector expressing KPC-2 assessed as cefepime MIC measured after 18 to 24 hrs by CLSI protocol based broth microdilution assay (Rvb >=256 ug/ml); assay type: functional; conditions: time hrs 18-24; procedure, shortened: as §1
[5] = system: Klebsiella pneumoniae; experiment: Inhibition of beta lactamase KPC-2 in Klebsiella pneumoniae assessed as apparent second order rate constant K2/K using nitrocefin as substrate; procedure, shortened: as §2
[6] = system: Klebsiella pneumoniae; experiment: Irreversible inhibition of beta lactamase KPC-2 in Klebsiella pneumoniae assessed as off-rate constant using nitrocefin as substrate preincubated for 30 mins followed by substrate addition
Procedure, shortened: (§3)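 Jump-dilution off-rate assay. 1 μM KPC-2 was preincubated with 8 μM cyclic boronate for 30 min at room temperature, then serially diluted to a final KPC-2 concentration of 500 pM. 50 μM nitrocefin was added and recovery of hydrolysis was monitored at 486 nm in 10 mM HEPES pH 7.5, 150 mM NaCl. koff and half-life were derived from the recovery.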

[7] = system: Klebsiella pneumoniae; experiment: Inhibition of beta lactamase KPC-2 in Klebsiella pneumoniae assessed as irreversible covalent complex formation by measuring half life using nitrocefin as substrate; procedure, shortened: as §3

SMILES: NCCN[C@H]1CC[C@H](CC(=O)N[C@H]2Cc3cccc(C(=O)O)c3OB2O)CC1
IC50 [1]: 0.037 µM
MIC [2]: ≤ 0.125 µg/mL
Ki [3]: 1.3 µM
MIC [4]: ≤ 0.125 µg/mL
K [5]: 1 10^4/M/s

Ki [3]: 1.2 µM
K [6]: 0.00087 s⁻¹
SMILES: O=C(NC1CCNCC1)[C@@H]1CC[C@@H]2CN1C(=O)N2OS(=O)(=O)O [RELEBACTAM]

SMILES: O=C(O)C[C@@H]1CC[C@H](NC(=O)Cc2cccs2)B(O)O1 [VABORBACTAM]
IC50 [1]: 0.035 µM
MIC [2]: ≤ 0.125 µg/mL
T1/2 [7]: 1.2 h
Ki [3]: 8.5 µM
MIC [4]: ≤ 0.125 µg/mL
K [5]: 6.7 10^2/M/s
K [6]: 0.00016 s⁻¹
